Data from article PMC6467287 (Bioorganic & medicinal chemistry letters, 2018).

Assays:
[1] = test system: DUBs (decomposition of high molecular weight ubiquitinated proteins, HMW-Ub) in HEK 293T cell lysates; type: biochemical; conditions: for DUB inhibitory activity, SAR statement in words: ring B amine modification; for increase of inhibitory potency (factor): relative to C4; for stabilization of the HMW-Ub pool (in words): HEK 293T HA-Ub lysates, 37 °C
[2] = test system: endogenous K48-linked HMW ubiquitin pool in untransfected HEK 293T lysates; type: biochemical; conditions: read-out: EC50 for stabilization of the endogenous K48-linked HMW ubiquitin pool
[3] = test system: 26S proteasome (flux through the ubiquitin-proteasome system); assay: G76VUb-GFP assay in HEK 293T cells; type: cell-based; conditions: HEK 293T cells expressing G76VUb-GFP
SENP6 = biological target: T1, SENP6 (Homo sapiens, UniProt Q9GZR1); assay: SENP6-catalyzed deSUMOylation of RanGap; type: biochemical; conditions: 30 min at room temperature with inhibitor
T1 sequence (Q9GZR1 628-1112): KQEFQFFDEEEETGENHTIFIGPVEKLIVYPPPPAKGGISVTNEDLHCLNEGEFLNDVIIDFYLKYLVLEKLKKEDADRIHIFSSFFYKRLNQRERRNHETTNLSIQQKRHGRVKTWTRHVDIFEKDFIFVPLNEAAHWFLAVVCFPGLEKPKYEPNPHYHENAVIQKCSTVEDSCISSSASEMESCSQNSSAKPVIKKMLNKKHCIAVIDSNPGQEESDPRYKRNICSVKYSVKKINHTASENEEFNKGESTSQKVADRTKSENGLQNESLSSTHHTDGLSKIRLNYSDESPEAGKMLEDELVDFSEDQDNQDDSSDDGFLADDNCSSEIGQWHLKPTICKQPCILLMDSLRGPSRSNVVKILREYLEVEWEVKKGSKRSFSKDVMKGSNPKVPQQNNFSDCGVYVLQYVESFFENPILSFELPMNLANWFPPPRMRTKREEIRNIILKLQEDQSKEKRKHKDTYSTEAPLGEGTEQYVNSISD
Summary of the method: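 His6-tagged SENP6 catalytic domain (aa 628-1112, 200 nM) was preincubated with test compound for 30 min at room temperature. SUMOylated His6-RanGap1 catalytic domain (aa 418-588, 3 μM) was then added for 10 min at 37 °C. Reactions were quenched in Laemmli buffer, resolved by SDS-PAGE and blotted with anti-His6 antibody.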

K562 leukemia cells = assay: Effects on K562 leukemia cells; type: cell-based; conditions: for accumulation of K48-linked HMW-Ub / Bcr-Abl level: 50 μM, 2 h; for Bcr-Abl level: anti-Abl immunoblot
Summary of the method: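 K562 cells were treated with test compound (50 μM, 2 h) and immunoblotted for K48-linked ubiquitin and for Bcr-Abl (anti-Abl); Bcr-Abl was also tested over a dose range. For the bortezomib series, cells got test compound (50 μM) with or without bortezomib (6 μM) for 4 h. Lysates were sonicated in SDS before PAGE. Cell cycle was read by FACS, scoring G1 and sub-G1 (apoptotic) cells.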

MCF7 breast cancer cells = assay: Effects on MCF7 cells; type: cell-based; conditions: for cytotoxicity of C17 hydrolysis products: viability of MCF7 cells
trypsin = assay: Trypsin-catalyzed hydrolysis of diarylcarbonates; type: biochemical
Summary of the method: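 The diarylcarbonate served as substrate for trypsin. Hydrolysis velocity was measured across substrate concentrations, and Km and kcat were derived from the velocity versus substrate concentration plot.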

[4] = test system: DUBs (USP9x, USP19, USP7/8, USP28/15, UCHL5, UCHL3, UCHL1) in HEK 293T cell lysates; assay: HA-Ub-VS activity profiling of HEK 293T cell lysates; type: biochemical
Summary of the method: (§1)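 HEK 293T lysate (1.5 mg/ml) was treated with test compound (25 μM) or DMSO, then HA-Ub-VS (1.5 μM) was added, or both were added together. Timed aliquots were anti-HA blotted. For the dilution test, lysate (15 mg/ml) was preincubated with compound (250 μM) for 30 min, diluted tenfold, then given HA-Ub-VS (1.5 μM). USP7 was read by anti-USP7 blot as the probe-shifted band.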

[5] = biological target: DUBs (USP9x, USP19, USP7/8, USP28/15, UCHL5, UCHL3, UCHL1) in HEK 293T cell lysates (Homo sapiens, UniProt Q93009); assay: as above; type: biochemical; conditions: HEK 293T cell lysate
DUBs (USP9x, USP19, USP7/8, USP28/15, UCHL5, UCHL3, UCHL1) in HEK 293T cell lysates (Homo sapiens, UniProt Q93009), sequence (Q93009 whole entry): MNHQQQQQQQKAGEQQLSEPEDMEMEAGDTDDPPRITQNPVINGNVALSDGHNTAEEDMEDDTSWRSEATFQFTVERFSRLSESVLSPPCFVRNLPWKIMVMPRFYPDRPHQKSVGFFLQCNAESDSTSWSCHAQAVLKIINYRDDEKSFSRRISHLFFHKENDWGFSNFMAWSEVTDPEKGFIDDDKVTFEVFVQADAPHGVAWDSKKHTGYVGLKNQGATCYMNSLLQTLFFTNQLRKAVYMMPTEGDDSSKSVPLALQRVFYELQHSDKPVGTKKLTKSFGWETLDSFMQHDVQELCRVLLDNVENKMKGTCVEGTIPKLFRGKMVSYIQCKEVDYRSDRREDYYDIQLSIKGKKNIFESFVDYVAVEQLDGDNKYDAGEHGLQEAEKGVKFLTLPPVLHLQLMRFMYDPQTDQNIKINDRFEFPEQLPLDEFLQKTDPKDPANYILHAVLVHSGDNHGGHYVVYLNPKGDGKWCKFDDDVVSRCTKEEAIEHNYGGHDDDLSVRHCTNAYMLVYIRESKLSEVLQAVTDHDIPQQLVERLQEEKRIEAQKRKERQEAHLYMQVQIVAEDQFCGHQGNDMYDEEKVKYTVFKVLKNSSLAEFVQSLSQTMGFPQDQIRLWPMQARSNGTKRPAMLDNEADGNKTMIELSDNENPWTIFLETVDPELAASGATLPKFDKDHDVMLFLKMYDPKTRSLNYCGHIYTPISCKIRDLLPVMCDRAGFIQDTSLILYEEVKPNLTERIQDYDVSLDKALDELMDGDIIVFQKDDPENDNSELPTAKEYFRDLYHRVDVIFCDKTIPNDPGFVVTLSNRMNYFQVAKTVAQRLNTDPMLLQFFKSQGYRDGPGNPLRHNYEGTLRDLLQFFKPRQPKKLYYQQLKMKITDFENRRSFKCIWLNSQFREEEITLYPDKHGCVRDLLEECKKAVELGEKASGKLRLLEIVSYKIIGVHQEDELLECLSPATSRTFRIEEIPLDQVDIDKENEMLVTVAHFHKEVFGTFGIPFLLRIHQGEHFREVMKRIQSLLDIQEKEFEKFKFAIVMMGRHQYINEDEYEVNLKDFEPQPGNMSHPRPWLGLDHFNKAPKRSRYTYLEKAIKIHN
Summary of the method: as §1

[6] = test system: NCc1ccc(OC(=O)Oc2ccc3ccccc3c2)cc1; assay: purified protein, by the assay type; conditions: other: chymotrypsin; 37.0 °C
[7] = test system: N/N=C/NCc1ccc(OC(=O)Oc2ccc3ccccc3c2)cc1; assay: purified protein, by the assay type; conditions: other: chymotrypsin; 37.0 °C
USP9x = USP9x (Homo sapiens, UniProt Q93008); assay: Time-dependent inhibition of recombinant USP9x; type: biochemical; conditions: read-out: kon of commercially available DUB inhibitors (range)
USP9x, sequence (Q93008 whole entry, species assumed): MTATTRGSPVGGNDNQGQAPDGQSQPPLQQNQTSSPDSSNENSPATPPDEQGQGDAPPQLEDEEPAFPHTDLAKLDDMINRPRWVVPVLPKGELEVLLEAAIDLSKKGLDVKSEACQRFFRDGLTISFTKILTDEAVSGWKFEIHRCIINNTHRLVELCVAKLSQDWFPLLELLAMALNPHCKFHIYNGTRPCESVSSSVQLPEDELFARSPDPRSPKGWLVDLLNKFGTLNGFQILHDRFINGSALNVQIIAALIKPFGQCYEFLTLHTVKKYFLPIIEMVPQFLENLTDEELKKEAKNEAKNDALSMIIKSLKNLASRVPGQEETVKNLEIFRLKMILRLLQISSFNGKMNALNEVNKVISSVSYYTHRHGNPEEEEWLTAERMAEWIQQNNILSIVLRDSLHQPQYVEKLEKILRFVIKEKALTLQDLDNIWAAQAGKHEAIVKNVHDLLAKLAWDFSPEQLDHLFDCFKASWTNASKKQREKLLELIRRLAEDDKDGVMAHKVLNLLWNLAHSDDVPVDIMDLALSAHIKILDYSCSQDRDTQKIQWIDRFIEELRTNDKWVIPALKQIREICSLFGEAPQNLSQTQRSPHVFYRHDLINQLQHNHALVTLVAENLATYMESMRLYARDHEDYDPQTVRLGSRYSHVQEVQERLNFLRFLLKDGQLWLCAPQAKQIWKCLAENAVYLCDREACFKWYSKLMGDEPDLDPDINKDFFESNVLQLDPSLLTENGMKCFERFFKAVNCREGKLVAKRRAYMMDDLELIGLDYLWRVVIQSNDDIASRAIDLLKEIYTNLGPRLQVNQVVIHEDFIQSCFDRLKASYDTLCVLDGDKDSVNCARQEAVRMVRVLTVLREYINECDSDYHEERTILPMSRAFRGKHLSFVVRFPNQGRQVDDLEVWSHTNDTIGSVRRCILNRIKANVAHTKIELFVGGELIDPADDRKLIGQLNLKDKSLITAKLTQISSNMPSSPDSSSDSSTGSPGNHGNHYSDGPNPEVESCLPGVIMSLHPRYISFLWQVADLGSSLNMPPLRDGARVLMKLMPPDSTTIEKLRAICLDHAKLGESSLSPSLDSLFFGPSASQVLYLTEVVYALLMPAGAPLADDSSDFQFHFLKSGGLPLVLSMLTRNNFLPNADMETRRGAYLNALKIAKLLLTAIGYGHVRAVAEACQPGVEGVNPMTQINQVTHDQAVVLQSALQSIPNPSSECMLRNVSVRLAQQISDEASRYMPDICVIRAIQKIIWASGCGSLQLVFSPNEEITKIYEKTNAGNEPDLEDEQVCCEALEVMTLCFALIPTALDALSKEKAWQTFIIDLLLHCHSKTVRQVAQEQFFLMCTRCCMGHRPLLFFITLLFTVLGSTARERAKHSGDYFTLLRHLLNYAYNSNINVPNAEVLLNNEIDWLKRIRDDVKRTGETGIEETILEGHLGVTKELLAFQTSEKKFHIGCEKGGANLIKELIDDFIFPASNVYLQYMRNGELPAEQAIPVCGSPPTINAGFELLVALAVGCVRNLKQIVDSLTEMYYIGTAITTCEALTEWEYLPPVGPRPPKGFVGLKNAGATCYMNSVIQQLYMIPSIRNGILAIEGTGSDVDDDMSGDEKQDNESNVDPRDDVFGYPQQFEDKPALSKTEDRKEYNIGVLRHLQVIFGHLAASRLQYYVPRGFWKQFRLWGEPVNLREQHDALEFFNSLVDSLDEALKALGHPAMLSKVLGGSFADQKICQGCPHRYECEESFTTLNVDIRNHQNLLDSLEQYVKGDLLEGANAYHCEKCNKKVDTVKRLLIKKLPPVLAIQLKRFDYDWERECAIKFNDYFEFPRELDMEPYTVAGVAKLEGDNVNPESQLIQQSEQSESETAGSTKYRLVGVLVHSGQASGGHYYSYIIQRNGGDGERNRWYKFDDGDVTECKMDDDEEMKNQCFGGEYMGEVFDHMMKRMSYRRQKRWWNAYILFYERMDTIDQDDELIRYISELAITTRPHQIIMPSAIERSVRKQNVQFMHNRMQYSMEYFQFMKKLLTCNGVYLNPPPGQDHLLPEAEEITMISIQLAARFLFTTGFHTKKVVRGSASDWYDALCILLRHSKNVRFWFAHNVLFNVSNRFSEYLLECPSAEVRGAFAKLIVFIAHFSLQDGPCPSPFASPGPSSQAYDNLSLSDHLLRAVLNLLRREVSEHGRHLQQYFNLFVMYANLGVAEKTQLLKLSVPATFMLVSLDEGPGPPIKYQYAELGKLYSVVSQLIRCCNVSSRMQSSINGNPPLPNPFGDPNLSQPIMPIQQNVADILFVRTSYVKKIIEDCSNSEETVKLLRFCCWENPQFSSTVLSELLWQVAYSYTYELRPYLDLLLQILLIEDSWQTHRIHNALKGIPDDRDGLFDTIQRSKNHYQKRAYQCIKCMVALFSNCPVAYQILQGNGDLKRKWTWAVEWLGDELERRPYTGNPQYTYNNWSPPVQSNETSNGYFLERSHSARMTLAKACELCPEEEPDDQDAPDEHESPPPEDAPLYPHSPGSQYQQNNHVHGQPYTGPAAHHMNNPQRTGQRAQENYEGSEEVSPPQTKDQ

Compound: CC(C)(C)OC(=O)NCc1ccc(OC(=O)Oc2ccccc2)cc1 [C3]
- DUB inhibitory activity, SAR statement in words [1]: activity was lost

Compound: NCc1ccc(OC(=O)Oc2ccc(Br)cc2)cc1 [C15]
- EC50 [2]: < 50 µM
- GFP fluorescence in G76VUb-GFP assay [3]: failed to increase
- inhibition of SENP6-catalyzed deSUMOylation of RanGap (SENP6): failed to inhibit
- accumulation of K48-linked HMW-Ub (K562 leukemia cells): caused the accumulation
- Bcr-Abl level (K562 leukemia cells): decrease
- increase of inhibitory potency (factor) [1]: approximately 10

Compound: NCc1ccc(OC(=O)Oc2ccc(Cl)cc2)cc1 [C14]
- EC50 [2]: < 50 µM
- GFP fluorescence in G76VUb-GFP assay [3]: failed to increase
- inhibition of SENP6-catalyzed deSUMOylation of RanGap (SENP6): failed to inhibit
- accumulation of K48-linked HMW-Ub (K562 leukemia cells): caused the accumulation
- Bcr-Abl level (K562 leukemia cells): decrease
- increase of inhibitory potency (factor) [1]: approximately 10

Compound: NCc1ccc(OC(=O)Nc2ccccc2)cc1 [C7]
- stabilization of the HMW-Ub pool (in words) [1]: did not stabilize

Compound: Oc1ccc2ccccc2c1 [2-naphthol]
- cytotoxicity of C17 hydrolysis products (MCF7 breast cancer cells): not cytotoxic

Compound: NCc1ccc(OC(=O)Oc2cccc3ccccc23)cc1 [C18]
- EC50 [2]: < 50 µM
- GFP fluorescence in G76VUb-GFP assay [3]: failed to increase
- accumulation of K48-linked HMW-Ub (K562 leukemia cells): caused the accumulation
- Bcr-Abl level (K562 leukemia cells): decrease

Compound: N/N=C/NCc1ccc(OC(=O)Oc2ccc3ccccc3c2)cc1 [C22]
- kcat as substrate (trypsin): 0.001 s⁻¹
- inhibition of SENP6-catalyzed deSUMOylation of RanGap (SENP6): failed to inhibit
- DUB inhibitory activity, SAR statement in words [1]: efficacious

Compound: CC(C)CNCc1ccc(OC(=O)Oc2ccc3ccccc3c2)cc1 [C21]
- DUB inhibitory activity, SAR statement in words [1]: somewhat deleterious

Compound: Cc1cc(C(=O)CN2CCCC2)c(C)n1-c1ccc(F)cc1 [IU1, reference compound]
- stabilization of the HMW-Ub pool (in words) [1]: little effect

Compound: NCc1ccc(OC(=O)Oc2ccc3ccccc3c2)cc1 [C17]
- EC50 [2]: < 50 µM
- GFP fluorescence in G76VUb-GFP assay [3]: failed to increase
- kcat as substrate (trypsin): 0.02 s⁻¹
- accumulation of soluble HMW-Ub (MCF7 breast cancer cells; MCF7 cells, 50 μM, 4 h): caused the accumulation
- Mdm2 levels (MCF7 breast cancer cells; MCF7 cells, 4 h): decreased
- p21/WAF1 levels (MCF7 breast cancer cells; MCF7 cells, 4 h): robust increase
- p53 levels (MCF7 breast cancer cells; MCF7 cells, 4 h): concomitant increase
- cell viability (MCF7 breast cancer cells; MCF7 cells, treated every 24 h, 72 h, Alamar Blue): cell viability decreased
- accumulation of K48-linked HMW-Ub (K562 leukemia cells): caused the accumulation
- Bcr-Abl level (K562 leukemia cells): decrease
- G1 and apoptotic (sub G1) cells (K562 leukemia cells; 24 h incubation, FACS): dose-dependent increase
- Bcr-Abl degradation in the presence of bortezomib (K562 leukemia cells; C17 50 μM, bortezomib 6 μM, 4 h): did not prevent
- HA-Ub-VS labeling of DUB bands ([4]; compound (25 μM) and HA-Ub-VS (1.5 μM) added simultaneously): no inhibition of DUB labeling was observed
- HA-Ub-VS labeling of DUB bands ([4]; lysate treated with compound (25 μM) followed by HA-Ub-VS (1.5 μM)): decreasing the labeling of all the bands
- HA-Ub-VS labeling of DUB bands ([4]; pre-incubated with compound (250 μM) 30 min, diluted 10-fold before HA-Ub-VS): labeling was reduced
- inhibition of USP7 (anti-USP7 immunoblot after HA-UbVS) [5]: inhibition of USP7 was confirmed

Compound: O=C1/C(=C/c2ccc([N+](=O)[O-])cc2)CS(=O)(=O)C/C1=C\c1ccc([N+](=O)[O-])cc1 [G5, G5 isopeptidase inhibitor 1, reference compound]
- GFP fluorescence in G76VUb-GFP assay [3]: No significant increase
- stabilization of the HMW-Ub pool (in words) [1]: stabilized

Compound: NCc1ccc(O)cc1 [4-aminomethylphenol]
- cytotoxicity of C17 hydrolysis products (MCF7 breast cancer cells): not cytotoxic

Compound: NCc1ccc(NC(=O)Oc2ccccc2)cc1 [C8]
- stabilization of the HMW-Ub pool (in words) [1]: did not stabilize

Compound: CC(C)C[C@H](NC(=O)[C@H](Cc1ccccc1)NC(=O)c1cnccn1)B(O)O [bortezomib, reference compound]
- GFP fluorescence in G76VUb-GFP assay [3]: significantly increased
- stabilization of the HMW-Ub pool (in words) [1]: failed to stabilize

Compound: O=C(Oc1ccccc1)Oc1ccc(CNCc2ccc(Cl)cc2)cc1 [C5]
- DUB inhibitory activity, SAR statement in words [1]: retained DUB inhibitory activity

Compound: chymotrypsin (Bos taurus)
- Km [6]: 1 µM
- kcat [6]: 0.03 s⁻¹
- Km [7]: 1 µM
- kcat [7]: 0.03 s⁻¹

Compound: CC(C)(C)OC(=O)NCc1ccc(OC(=O)Oc2ccc(Cl)cc2)cc1 [C23]
- DUB inhibitory activity, SAR statement in words [1]: Inhibitory activity was not recovered

Compound: Cc1ccc(/C=C2\CNC/C(=C\c3ccc(C)cc3)C2=O)cc1 [NSC-632839]
- kon (USP9x): 49 to 140 M⁻¹ s⁻¹

Compound: CC(C)(C)CNCc1ccc(OC(=O)Oc2ccc3ccccc3c2)cc1 [C20]
- DUB inhibitory activity, SAR statement in words [1]: Inhibitory activity was retained

Compound: CC(C)(C)OC(=O)NCc1ccc(OC(=O)Oc2ccc3ccccc3c2)cc1 [C19]
- DUB inhibitory activity, SAR statement in words [1]: Inhibitory activity was not recovered
